Assay outcomes from PubChem.
An excerpt weighted towards active compounds, which were near 1.6% of everything screened.
FLuc act counter = firefly luciferase counter-screen for stimulation assays; P08659; 200,000 tested, under 10 active; ATPlite luciferase biochemical, luminescence, 10 min; 0 = ATP-free wells, 1 = DMSO control; activation factor at 10 µM; AID 1027;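 active = luciferase activation factor, scaled between plate controls, of at least 2 with compound at 10 µM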
Target sequence (P08659 whole entry, looked up): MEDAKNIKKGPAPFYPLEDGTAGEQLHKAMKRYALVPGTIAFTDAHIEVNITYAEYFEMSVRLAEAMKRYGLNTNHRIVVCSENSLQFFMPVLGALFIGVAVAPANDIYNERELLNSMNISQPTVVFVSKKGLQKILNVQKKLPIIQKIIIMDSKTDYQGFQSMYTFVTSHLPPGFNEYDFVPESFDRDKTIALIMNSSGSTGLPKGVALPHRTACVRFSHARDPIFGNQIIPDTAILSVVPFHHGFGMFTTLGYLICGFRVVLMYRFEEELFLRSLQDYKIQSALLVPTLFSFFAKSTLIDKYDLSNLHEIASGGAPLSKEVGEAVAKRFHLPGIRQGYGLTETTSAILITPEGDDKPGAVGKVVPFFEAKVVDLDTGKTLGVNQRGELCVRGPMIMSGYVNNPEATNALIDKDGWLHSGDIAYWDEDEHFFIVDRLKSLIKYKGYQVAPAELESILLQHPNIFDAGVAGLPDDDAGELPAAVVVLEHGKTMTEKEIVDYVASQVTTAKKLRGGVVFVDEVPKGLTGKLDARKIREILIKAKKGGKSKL
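Material: luciferase plus luciferin reagent, cell-free. Medium: PBS buffer for ATP. Also added: ATP substrate, dispensed from a 10.24 µM working solution in PBS. Doses: test compounds dosed from 2 mM stocks in 100% DMSO. Incubation: 10 min post-reagent at room temperature. Technique: light output (luminescence). Read-out basis: luminescence gain marking luciferase activators.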
TRAIL sens C8 = caspase-8 TRAIL sensitization; NB7+C8 cells + TRAIL, ATPlite viability luminescence; hit rate 1% among 360,000; inhibition (viability loss, TRAIL sensitization), % at 10 µM;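 active = compounds causing at least 50% loss of cell viability in the single-dose screen, relative to plate controls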
FLuc inh counter = inhibits firefly luciferase, flagging false hits in luciferase inhibition screens | P08659 | hit rate 1.5% among 200,000 | inhibition, % at 10 µM | ATPLite firefly luciferase biochemical luminescence, 10 min;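 active = inhibition above about 50% when tested at 10 µM, limit read from the data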
PPC-1+TRAIL kill = kills PPC-1 cancer cells in the presence of TRAIL | PPC-1 cells + TRAIL, ATPLite viability luminescence | cell killing (% activity), % at 4 µM or 5 µM | hit rate 0.41% among 220,000 | AID 1443;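 active = cell killing above 50% in the first pass at 4 µM, then a duplicate retest at 5 µM averaging 50% or more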
Large screens that a line does not name were inactive; ! = a repeat was not active.

COc1ccc(NC(=O)c2cc(-c3ccc(C)cc3O)n[nH]2)c(OC)c1	none (no result: FLuc act counter, FLuc inh counter, PPC-1+TRAIL kill)
COc1ccccc1-c1cc2nc(-c3ccccc3)cc(N3CCN(C(=O)c4ccoc4)CC3)n2n1	TRAIL sens C8 74 (no result: FLuc act counter, FLuc inh counter, PPC-1+TRAIL kill)
Cc1cc(C)nc(N2CCCC(C(=O)NC3CC3)C2)n1 (configuration not stated)	none (no result: FLuc act counter, FLuc inh counter, PPC-1+TRAIL kill)
O=C(/C=C/c1cccnc1)/C=C/c1cccnc1	TRAIL sens C8 51.2 (no result: FLuc act counter, FLuc inh counter)
Cc1ccnc(NC(=O)c2sc3ccccc3c2Cl)c1	TRAIL sens C8 92, FLuc inh counter 92, PPC-1+TRAIL kill 76
COc1cc(NC(=O)CN2CCCCCC2)cc(OC)c1	none (no result: FLuc act counter, FLuc inh counter, PPC-1+TRAIL kill)
Fc1ccc(-n2nnc(-c3cnc4ccccc4c3)n2)cc1	TRAIL sens C8 61, FLuc inh counter 74
COC(=O)Cc1c(C)nc2nc(-c3ccccc3)[nH]n2c1=O	none
CN(c1ccc(F)cc1)S(=O)(=O)c1ccc2[nH]cc(C(=O)O)c(=O)c2c1	PPC-1+TRAIL kill 62
Cc1csc(NC(=O)Cc2ccc(Br)cc2)n1	none (no result: FLuc act counter, FLuc inh counter, PPC-1+TRAIL kill)
CCOC(=O)C1(C)CCCCN1C(=O)c1cccs1 (configuration not stated)	none (no result: FLuc act counter, FLuc inh counter, PPC-1+TRAIL kill)
O=c1[nH]c2ccccc2cc1-c1nnn(-c2ccc(Cl)c(Cl)c2)n1	none (no result: FLuc act counter, FLuc inh counter, PPC-1+TRAIL kill)
Cc1ccc(N(Cc2cc3ccc(C)cc3[nH]c2=O)S(=O)(=O)c2ccccc2)cc1	none (no result: FLuc act counter, FLuc inh counter, PPC-1+TRAIL kill)
Cc1oc(-c2cccc(Cl)c2)nc1CN1CCC(C(=O)NCCCN2CC(C)CC(C)C2)CC1 (configuration not stated)	TRAIL sens C8 54 (no result: FLuc act counter, FLuc inh counter, PPC-1+TRAIL kill)
Cc1ccc(Nc2nc(CSc3nnc(-c4ccccc4)n3C)cs2)cc1	TRAIL sens C8 50, FLuc inh counter 86
O=c1oc2c(CN3CCCCC3)c(O)ccc2cc1-c1nc2ccccc2[nH]1	none
CC(C)c1onc(C(=O)N2CCN(c3ccc(F)cc3)CC2)c1[N+](=O)[O-]	TRAIL sens C8 65 (no result: FLuc act counter, FLuc inh counter, PPC-1+TRAIL kill)
Cc1ccc(-c2nc3ccccc3[nH]2)s1	TRAIL sens C8 55.9, FLuc inh counter 60.7
COc1ccc(NC(=O)Nc2ncn(Cc3cccc(C(F)(F)F)c3)n2)cc1OC	none
CC(=O)c1cnc2cc(-c3ccccc3)nn2c1C	none
O=C(Nc1ccc(-c2nc3cc(Cl)ccc3o2)cc1)C1CCCO1 (configuration not stated)	none
COc1cccc2c(=O)c3cccc(N)c3[nH]c12	none
Cc1ccc(S(=O)(=O)NC2CCCCCCC2)cc1	none (no result: FLuc act counter, FLuc inh counter, PPC-1+TRAIL kill)
CCOC(=O)Cc1csc(NC(=O)/C=C/c2ccco2)n1	none (no result: FLuc act counter, FLuc inh counter)
S=C(c1ccc(-c2ccc(Cl)cc2)o1)N1CCCCC1	FLuc inh counter 71
O=C(COC(=O)c1ccc2c(c1)C(=O)N(c1cccc3ncccc13)C2=O)c1ccc(Cl)cc1	none
O=c1c(C=NCc2cccnc2)c(C(F)(F)F)[nH]n1-c1nc2ccccc2s1	FLuc inh counter 74 (no result: PPC-1+TRAIL kill)
COc1ccc(-n2c(C)cc(C(=O)Cn3nnc4ccccc4c3=O)c2C)cc1	none
CCN1CCN(Cc2ccc(NC(=O)Nc3cccs3)cc2)CC1	FLuc inh counter 74
Clc1ccc(OCc2nc(-c3ccncc3)no2)cc1	none
O=C(Cc1ccc([N+](=O)[O-])cc1)N/N=C/c1cccnc1	none (no result: FLuc act counter, FLuc inh counter, PPC-1+TRAIL kill)
Nc1nc(-c2nc3ccccc3[nH]2)cs1	FLuc inh counter 63.3
Cn1c(N)c(C(=O)CCl)c(=O)n(Cc2ccccc2)c1=O	TRAIL sens C8 90.0
O=C(N/N=C/C(Cl)=C/c1ccccc1)c1ccncc1	none
C=CCn1c(COc2ccccc2F)nnc1SCC(=O)NC(=O)NCc1ccco1	none
CN(C)c1ccc(/C=N/NC(=O)c2ccccn2)cc1	TRAIL sens C8 66 (no result: FLuc act counter, FLuc inh counter)
c1ccc2nc3c(nc2c1)[nH]c1ccccc13	TRAIL sens C8 51.9
CNc1nc(-c2ccc3c(c2)CCN3C(=O)c2ccccc2F)cs1	FLuc inh counter 65
O=C1C=C(N2CCOCC2)c2ccccc2C1=O	TRAIL sens C8 93.1 (no result: FLuc act counter, FLuc inh counter, PPC-1+TRAIL kill)
COc1cc(C(=O)Nc2nc3ccccc3[nH]2)ccc1OC(F)F	TRAIL sens C8 47.5 (no result: FLuc act counter, FLuc inh counter)
O=C(c1ccoc1)N1CCN(c2cc(-c3ccco3)nc3cc(-c4ccccc4)nn23)CC1	none (no result: FLuc act counter, FLuc inh counter, PPC-1+TRAIL kill)
COC(=O)c1ccc(-c2nc3ccccc3[nH]2)cc1	TRAIL sens C8 82.0, FLuc inh counter 91.2
O=C(Nc1ccc2oc(-c3ccccc3)nc2c1)C1CCCO1 (configuration not stated)	FLuc inh counter 50
